The source of these data is ChEMBL document CHEMBL3124926, “Identification of highly efficacious glucocorticoid receptor agonists with a potential for reduced clinical bone side effects” (J Med Chem, 2014).

Broadly, the Emax is the size of the effect at its maximum, as opposed to the concentration needed. The IC50 is the concentration at which inhibition is half-maximal.

Where only a bound is given, the exact number is not on record here.

In experiment [1] the target is T1, Glucocorticoid receptor (Homo sapiens) (UniProt P04150).
T1 sequence (whole entry): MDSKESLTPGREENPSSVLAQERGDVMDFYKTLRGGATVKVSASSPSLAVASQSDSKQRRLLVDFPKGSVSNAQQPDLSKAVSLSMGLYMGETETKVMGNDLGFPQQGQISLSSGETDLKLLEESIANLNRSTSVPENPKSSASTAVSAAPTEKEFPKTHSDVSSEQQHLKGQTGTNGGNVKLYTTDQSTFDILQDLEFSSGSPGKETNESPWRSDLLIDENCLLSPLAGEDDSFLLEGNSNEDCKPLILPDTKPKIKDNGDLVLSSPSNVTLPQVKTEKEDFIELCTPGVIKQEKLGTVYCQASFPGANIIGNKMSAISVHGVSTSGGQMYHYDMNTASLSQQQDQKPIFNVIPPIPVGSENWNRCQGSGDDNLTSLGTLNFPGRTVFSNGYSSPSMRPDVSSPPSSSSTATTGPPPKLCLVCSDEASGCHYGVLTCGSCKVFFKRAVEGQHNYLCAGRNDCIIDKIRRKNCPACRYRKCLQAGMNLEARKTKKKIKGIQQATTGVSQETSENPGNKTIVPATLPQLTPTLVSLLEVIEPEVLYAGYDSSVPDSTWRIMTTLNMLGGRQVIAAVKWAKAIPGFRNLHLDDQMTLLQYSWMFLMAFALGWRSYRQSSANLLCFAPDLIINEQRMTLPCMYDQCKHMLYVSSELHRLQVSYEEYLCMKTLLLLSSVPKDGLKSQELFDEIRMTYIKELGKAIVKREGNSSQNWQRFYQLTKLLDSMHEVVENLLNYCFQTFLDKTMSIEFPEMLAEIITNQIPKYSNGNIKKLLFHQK
Kind of experiment: Agonist activity at glucocorticoid receptor in human […] cells assessed as suppression of vitamin D-induced osteocalcin production at 2 uM after 48 hrs by Gla-type osteocalcin ELISA relative to dexomethasone. The class given is cell-based. In a few lines: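 MG-63 human osteosarcoma cells plated at 20000/well in DMEM/F-12 with 1% charcoal-filtered FBS and 10 μg/mL vitamin C. Medium refreshed next day, then vitamin D (10 nM final) added with compound (2 × 10−6 to 10−10 M), duplicates. Incubated 48 h at 37 °C; supernatant osteocalcin measured by Gla-type ELISA. Vitamin D-only wells = 100%. Max efficacy at 2 μM is relative to dexamethasone (100%).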
(In general: An ELISA detects its analyte on a solid surface through an enzyme-linked reagent.)

In experiment [2] the target is T1, Glucocorticoid receptor (Homo sapiens). Kind of experiment: Transrepression activity at glucocorticoid receptor in human fibroblasts assessed as inhibition of IL-1-induced IL-6 production at 2 uM after 18 to 24 hrs relative to dexomethasone. A digest of the protocol:
(§1)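 Human foreskin fibroblasts grown in Iscove's medium with 10% charcoal/dextran-treated FBS, plated at 20000/well two days before. Medium replaced, then compound (0.4% DMSO final) and recombinant human IL-1 (1 ng/mL final) added. 18–24 h at 37 °C; IL-6 in medium quantified by electrochemiluminescence, DELFIA or ELISA. IC50 by four-parameter fit of duplicate 11-point curves. Efficacy relative to dexamethasone (100%); top concentration 2 μM.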

In experiment [3] the target is T2, Glucocorticoid receptor (Homo sapiens, UniProt P04150).
T2 sequence (P04150 whole entry): T1 sequence (whole entry)
Kind of experiment: Competitive binding affinity to glucocorticoid receptor (unknown origin) expressed in baculovirus-infected cell system after 1 hr by fluorescence polarization assay in presence of tetramethylrhodamine-labeled dexamethasone. A digest of the protocol: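 Lysates of baculovirus-infected insect cells co-expressing receptor with HSP-70, HSP-90 and p23 (GR diluted 300-fold, MR 17-fold). Probe 5 nM tetramethylrhodamine-dexamethasone in TES/KCl/molybdate/EDTA/CHAPS/glycerol/DTT buffer, pH 7.4, 1% DMSO. 1 h at room temperature in the dark; fluorescence polarization read (ex 550/em 580 nm). Background set with 2 μM dexamethasone. IC50 from duplicate 11-point curves, four-parameter fit, mean of at least two determinations.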
In general terms: In fluorescence polarisation assays a small probe gives low polarisation when free and higher when bound to something large.

The next experiment concerns the target T3, Progesterone receptor (Homo sapiens, UniProt P06401).
T3 sequence (P06401 whole entry): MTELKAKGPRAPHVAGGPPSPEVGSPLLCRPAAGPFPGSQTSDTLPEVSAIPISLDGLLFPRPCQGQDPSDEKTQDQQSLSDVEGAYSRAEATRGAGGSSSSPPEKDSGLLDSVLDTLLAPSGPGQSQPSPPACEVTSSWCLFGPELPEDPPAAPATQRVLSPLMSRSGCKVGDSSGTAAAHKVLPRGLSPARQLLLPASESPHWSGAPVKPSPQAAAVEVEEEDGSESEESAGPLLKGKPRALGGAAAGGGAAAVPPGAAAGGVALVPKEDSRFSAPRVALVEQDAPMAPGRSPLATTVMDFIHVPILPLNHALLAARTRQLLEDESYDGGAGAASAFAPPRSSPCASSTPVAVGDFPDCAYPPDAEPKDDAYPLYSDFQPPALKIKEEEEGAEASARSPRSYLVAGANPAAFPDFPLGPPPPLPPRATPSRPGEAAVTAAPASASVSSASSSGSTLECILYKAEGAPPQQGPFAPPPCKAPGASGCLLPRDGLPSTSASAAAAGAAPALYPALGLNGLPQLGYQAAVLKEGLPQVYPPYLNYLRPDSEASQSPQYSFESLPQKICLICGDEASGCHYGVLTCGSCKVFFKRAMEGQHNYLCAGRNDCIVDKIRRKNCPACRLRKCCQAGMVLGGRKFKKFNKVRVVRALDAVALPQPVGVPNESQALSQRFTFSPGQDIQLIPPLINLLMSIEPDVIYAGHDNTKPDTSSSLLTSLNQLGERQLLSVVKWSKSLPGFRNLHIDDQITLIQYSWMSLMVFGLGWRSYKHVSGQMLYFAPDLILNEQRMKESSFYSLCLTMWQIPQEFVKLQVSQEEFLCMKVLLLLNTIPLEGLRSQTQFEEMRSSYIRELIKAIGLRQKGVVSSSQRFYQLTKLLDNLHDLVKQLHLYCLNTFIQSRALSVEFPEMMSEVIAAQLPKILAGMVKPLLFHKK
As to the kind of experiment: Competitive binding affinity to progesterone receptor (unknown origin) expressed in baculovirus-infected cell system after 1 hr by fluorescence polarization assay in presence of tetramethylrhodamine-labeled RU-486. A digest of the protocol:
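PR from lysate of insect cells infected with receptor baculovirus alone, diluted 13-fold. Probe 5 nM tetramethylrhodamine-labeled RU-486 in pH 7.4 TES/KCl/molybdate buffer with 1% DMSO. 1 h at room temperature in the dark, then fluorescence polarization (ex 550/em 580 nm). Background set with 2 μM RU-486. IC50 from duplicate 11-point curves, four-parameter logistic fit, mean of at least two determinations.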

In experiment [4] the target is T2, Glucocorticoid receptor. As to the kind of experiment: Transrepression activity at glucocorticoid receptor in human fibroblasts assessed as inhibition of IL-1-induced IL-6 production after 18 to 24 hrs. A digest of the protocol:
as §1

Experiment [5] concerns the target T1, Glucocorticoid receptor (Homo sapiens). As to the kind of experiment: Agonist activity at glucocorticoid receptor in human HeLa cells transfected with luciferase gene linked to MMTV promoter assessed as induction of luciferase transactivation activity at 2 uM after 6 hrs by luminescence assay. Type of experiment: cell-based. A digest of the protocol:
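HeLa cells stably carrying an MMTV-luciferase construct, plated the day before at 25000/well in DMEM with 3% FBS. Medium replaced, then compound added (0.2% DMSO final); 1 μM dexamethasone wells = 100% induction, vehicle = background. Incubated 6 h at 37 °C, 5% CO2. Luminescence read after lysis; activation expressed as % of positive control. Top concentration 2 μM.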

With `Cc1ccc(F)cc1C(C)(C)C[C@@](O)(Cc1cc2nnccc2[nH]1)C(F)(F)F`, the maximal effect (Emax) in experiment [1] was 34%; in experiment [2], 86%; in experiment [5] it was 0%. The IC50 at Glucocorticoid receptor [3] was 5 nM; on Progesterone receptor, above 2000 nM; on Glucocorticoid receptor [4], 9 nM.
Turning to `Cc1ccc(F)cc1C(C)(C)C[C@@](O)(Cc1cc2ncncc2[nH]1)C(F)(F)F`, the figures for the Emax in experiment [1], in experiment [2] and in experiment [5] were 32%, 72% and 0%, respectively. Also, the IC50 is 4 nM at Glucocorticoid receptor [3], above 2000 nM at Progesterone receptor and 13 nM at Glucocorticoid receptor [4].
For the compound `Cc1ccc(F)cc1C(C)(C)CC(O)(Cc1cc2nc(-c3ccccc3)ncc2[nH]1)C(F)(F)F` (racemic), the maximal effect (Emax) in experiment [1] was determined as 72%; in experiment [2], 93%; in experiment [5], 36%. Besides, the IC50 is 5 nM at Glucocorticoid receptor [3], above 2000 nM at Progesterone receptor and 8 nM on Glucocorticoid receptor [4].
Regarding `Cc1ccc(F)cc1C(C)(C)CC(O)(Cc1cc2nc(-c3cccnc3)ncc2[nH]1)C(F)(F)F` (racemic), the Emax worked out at 74% in experiment [1], 92% in experiment [2] and 32% in experiment [5]. Further, the IC50 at Glucocorticoid receptor [3] is 5 nM; at Progesterone receptor, above 2000 nM; on Glucocorticoid receptor [4], 12 nM.
As for `Cc1ccc(F)cc1C(C)(C)CC(O)(Cc1cc2nc(N3CCS(=O)(=O)CC3)ncc2[nH]1)C(F)(F)F` (racemic), the Emax in experiment [1] was 80%; in experiment [2] it was 84%; in experiment [5] it was 22%. The IC50 on Glucocorticoid receptor [3] is 8 nM; on Progesterone receptor it was above 2000 nM; at Glucocorticoid receptor [4], 19 nM.
Regarding `CC(C)(CC(O)(Cc1cc2ncncc2[nH]1)C(F)(F)F)c1ccc(F)cc1O` (racemic), the Emax is 28% in experiment [1], 86% in experiment [2] and 22% in experiment [5]. The IC50 turned out to be 5 nM on Glucocorticoid receptor [3], 880 nM on Progesterone receptor and 9 nM on Glucocorticoid receptor [4].
As for `CC(C)(CC(O)(Cc1cc2ncncc2[nH]1)C(F)(F)F)c1cc(Cl)cc2c1OCC2` (racemic), the maximum response (Emax) turned out to be 35% in experiment [1], 87% in experiment [2] and 12% in experiment [5]. Further, the IC50 amounted to 5 nM at Glucocorticoid receptor [3], 1700 nM on Progesterone receptor and 13 nM on Glucocorticoid receptor [4].
`Cc1ccc(F)cc1C(C)(C)CC(O)(Cc1cc2nnccc2[nH]1)C(F)(F)F` (racemic): the results for the maximum response (Emax) in experiment [1], in experiment [2] and in experiment [5] were 45%, 85% and 7%, respectively. In addition, the IC50 at Glucocorticoid receptor [3] was 7 nM; on Progesterone receptor, above 2000 nM; on Glucocorticoid receptor [4] it was 16 nM.
In the case of `Cc1ccc(F)cc1C(C)(C)CC(O)(Cc1cc2cc(-c3ccccc3)nnc2[nH]1)C(F)(F)F` (racemic), the maximum response (Emax) in experiment [1] worked out at 73%; in experiment [5], 75%. The concentration for half-maximal inhibition (IC50) on Glucocorticoid receptor [3] is 13 nM; on Progesterone receptor, above 2000 nM; at Glucocorticoid receptor [4] it was 6 nM.
As for `Cc1ccc(F)cc1C(C)(C)CC(O)(Cc1cc2ncncc2[nH]1)C(F)(F)F` (racemic), the Emax was 32% in experiment [1], 74% in experiment [2] and 0% in experiment [5]. Also, the values for the IC50 on Glucocorticoid receptor [3], on Progesterone receptor and at Glucocorticoid receptor [4] were 8 nM, above 2000 nM and 19 nM, respectively.
